Many of the other results were omitted from the sample, so hits are more common in it than they were.
Lung fibro prol = blocks proliferation of human lung fibroblasts | LL 47 human lung fibroblast viability, ATP luminescence; stronger effect = lower value | AID 719 | viability, % at 10 µM | 1.1% of 85,000 active;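 active = viability at or below 50% in the single dose screen; inactive = viability above 50%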;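 note: compound exposure lasted 72 h before the ATP readout; 100% = median luminescence of untreated cell-only wells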
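Material: Human LL 47 lung fibroblast cells | Input: 1,150 cells/well | Buffer or medium: IMEM plus 15% FBS | Compound dosing: 0.1% DMSO in all compound wells | Times: Overnight cell rest, 72 h compound treatment at 37 °C | Signal: CellTiter-Glo luminescence measuring cellular ATP | Measure: % viability versus median cells-only luminescence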
HCT116 PTEN-null = suppresses growth of cells with PTEN deletion; HCT116 PTEN-null viability, CellTiter-Glo, 60 h; stronger effect = lower value; viability, % at 10 µM; 1.2% of 140,000 active; AID 827;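 active = viability at or below a set limit, 4 SD under the median of all tested compounds, cut at about 3.7% in these data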;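 note: PTEN knockout HCT116 line with beta catenin targeted HCT116 as companion control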
H69AR growth 86K = blocks growth of human H69AR lung tumor cells. 6% of 85,000 active. H69AR lung tumor viability, ATP luminescence, 72 h; stronger effect = lower value. viability, % at 10 µM;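 active = viability at or below 40%; inactive = viability above 40%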;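 note: multidrug resistant small cell line overexpressing MRP-1 efflux transporter; 100% = mean luminescence of untreated control wells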
HUVEC inhibit = human endothelial cell proliferation inhibition; HUVEC proliferation, CellTiter-Glo luminescence, 72 h; stronger effect = lower value; viability, % at 10 µM (by protocol); 1.1% of 86,000 active; AID 648;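 active = viability at or below 30%; inactive = viability above 30%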;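 note: 100% = median luminescence of DMSO-only cell control wells on each plate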
bCat KO growth = beta-catenin-lacking colon tumor cell growth suppression. HCT116 beta-catenin knockout viability, CellTiter-Glo, 60 h; stronger effect = lower value. viability, % at 10 µM. 1.5% of 140,000 active. AID 818;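 active = viability at or under a set limit, the compound median less 4 SD, cut at about 6% in these data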;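 note: 0% = Hyamine 1622 control at 20 µM and 100% = untreated cell control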
* marks the source's active call; other numbers are inactive results; . = not tested or not shown.

SMILES | Lung fibro prol | HCT116 PTEN-null | H69AR growth 86K | HUVEC inhibit | bCat KO growth
Cc1cc(/C=C2/SC(=O)NC2=O)c(C)n1-c1ccc(N2CCOCC2)cc1 | . | 73 | . | . | 79
Cc1cc(C)nc(N/C(=N\S(=O)(=O)Cc2ccccc2)Nc2ccc(F)c(Cl)c2)n1 | . | 71 | . | . | 82
Cc1cccn2c(NC(=O)c3cccs3)c(-c3ccccc3)nc12 | . | 85 | . | . | 93
N#CCSc1nc2cc(C(=O)N3CCCC3)ccc2c(=O)n1Cc1ccccc1 | . | 78 | . | . | 93
COc1ccccc1N1CCN(Cc2nc(N)nc(Nc3ccc(C)cc3)n2)CC1 | 91 | 52 | 3.0* | 86 | 61
CCOC(=O)c1ccc(NC(=O)C2CCN(S(=O)(=O)CC)CC2)cc1 | 96 | 105 | 70 | 87 | 108
COc1ccc(C(=O)C(CCC(CNC(C)(C)C)C(=O)c2ccc(OC)cc2)CNC(C)(C)C)cc1 (configuration not stated) | . | 1.2* | . | . | 1.0*
CCC(C)NC(=O)COC(=O)c1oc2ccccc2c1CSc1ccc(Cl)cc1 (configuration not stated) | . | 97 | . | . | 95
COc1ccc(-c2nnc(SCC(=O)N3CCN(c4ccccc4)CC3)o2)cc1OC | 94 | 87 | 14* | 66 | 91
COc1ccc(CNC(=O)C(=O)NCC2OCCN2S(=O)(=O)c2cccs2)cc1 (configuration not stated) | . | 92 | . | . | 100
O=c1cc(-c2c(F)c(F)c(F)c(F)c2F)oc2c(F)c(F)c(F)c(F)c12 | 17* | 1.5* | 1.0* | 1.6* | 1.6*
CC1=C(C(=O)Nc2cc(-c3cccc(F)c3)[nH]n2)C2(CCCCC2)OC1=O | 76 | 74 | 32* | 77 | 58
C/C(=N\O)C(=O)C(CN1CCCCC1)CN1CCCCC1 | 15* | 82 | 0.4* | 74 | 100
O=C(CN(C1CC1)S(=O)(=O)c1ccc(S(=O)(=O)N2CCCCCC2)cc1)Nc1ccccc1 | 93 | 99 | 37* | 77 | 95
COc1ccccc1C(=O)Nc1ccc(S(=O)(=O)N2CCc3ccccc32)cc1 | 107 | 79 | 95 | 107 | 83
Cc1cc(NC(=O)CN2CCC(n3nnc4cc(C(F)(F)F)ccc43)CC2)no1 | 99 | 72 | 78 | 92 | 64
CC(C)n1cc(/C=C(\C#N)S(=O)(=O)c2ccccc2)c2ccccc21 | 92 | 96 | 34* | 86 | 89
C(=C\c1ccccc1)/CSc1nnc(-c2ccccc2)n1Cc1ccco1 | 47* | 12 | 18* | 43 | 10
COc1ccc(-c2nnc3ccc(SCC(=O)Nc4nc5ccccc5s4)nn23)cc1OC | . | 83 | . | . | 92
COc1cccc(C2/C(=C(/O)c3ccncc3)C(=O)C(=O)N2CCCN2CCOCC2)c1OC (configuration not stated) | 96 | . | 93 | 97 | .
Nc1cc(C(=O)OCC(=O)NCc2ccco2)ccc1Cl | 97 | 97 | 115 | 84 | 99
COc1cc2cc(CN(C(=O)NC3CCCCC3)C3CCCC3)c(=O)[nH]c2cc1OC | 94 | 82 | 77 | 89 | 83
CCOC(=O)c1[nH]c2c(c1C)C(=O)CC(c1ccco1)C2 (configuration not stated) | 59 | 12 | 41 | 40 | 10
Cc1ccc(S(=O)(=O)c2c(N)n(CCC(C)C)c3nc4ccccc4nc23)cc1 | 95 | 2.6* | 92 | 65 | 8
CCOC(=O)c1nn(-c2ccc(C)cc2)cc1C(=O)c1ccccc1 | . | 79 | . | . | 69
SMILES | Lung fibro prol | HCT116 PTEN-null | H69AR growth 86K | HUVEC inhibit | bCat KO growth
CCOc1cc2c(cc1OCC)C(c1cc(OC)c(O)c(OC)c1)NCC2 (configuration not stated) | 108 | . | 89 | 113 | .
Cc1ccc(-c2nnc(SCC(=O)Nc3ccccc3F)o2)cc1 | 49* | 42 | 64 | 70 | 38
CCOC(=O)c1c(C)[nH]c(C)c1C(=O)COC(=O)/C=C/c1ccc(Cl)cc1 | . | 95 | . | . | 90
COc1ccc(CN2C(=O)CN=C2Nc2cc(C)ccc2C)cc1 | 95 | 91 | 40* | 79 | 98
ClC(Cl)(c1nnnn1-c1ccccc1)c1nnnn1-c1ccccc1 | . | 1.9* | . | . | 1.3*
NC(=O)NC(c1ccccc1)c1cccc2ccccc12 (configuration not stated) | 95 | 104 | 96 | 97 | 122
CCOC(=O)c1c(NC(=O)CN2C(=O)NC(C)(c3ccc(OC(F)F)cc3)C2=O)sc(C)c1C (configuration not stated) | . | 70 | . | . | 78
O=C(Nc1cccc(F)c1)C1CCN(C(=O)c2ccc(Br)cc2)CC1 | 102 | 69 | 34* | 92 | 69
Clc1ccc(Cn2cc(/C=N/n3cnnc3)c3ccccc32)c(Cl)c1 | 76 | 86 | 75 | 13* | 84
Cc1ccc(NC(=O)CSc2nc(-c3ccco3)cc(C(F)(F)F)n2)cc1C | 72 | 26 | 22* | 48 | 29
CCCCCCCCCC(=O)N/N=C(\C)c1cccnc1 | 91 | 94 | 90 | 106 | 91
O=C(Cc1cccs1)OCC(=O)c1ccco1 | 92 | 97 | 81 | 92 | 89
CCc1ccc2c(c1)[C@]1(C(=O)N2)[C@@H]2C(=O)N(Cc3ccccc3)C(=O)[C@@H]2[C@@H]2CCCN21 | 92 | 86 | 91 | 86 | 90
CCC/C(O)=C1\C(=O)CC(C)(C)CC1=Nc1ccc(OC)cc1OC | 57 | 22 | 21* | 60 | 19
O=C(/C=C/c1cccc([N+](=O)[O-])c1)NC(=S)Nc1cccc(NC(=O)c2ccccc2Cl)c1 | . | 2.8* | . | . | 11
O=C(O)CC(Cc1ccccc1)c1ccc2c(c1)OCO2 (configuration not stated) | 103 | 84 | 105 | 93 | 88
Cc1ccc(S(=O)(=O)Nc2cccc3c2CCCC3)cc1 | . | 84 | . | . | 98
CCCCC(=O)c1c(O)c2ccccc2oc1=O | . | 97 | . | . | 96
O=C(CCc1ccccc1)Nc1ccc2c(c1)OCCO2 | 95 | 102 | 86 | 90 | 98
COc1ccc(C2C(C#N)=C(N)N(Nc3ccccc3)C3=C2C(=O)CC(C)(C)C3)cc1C (configuration not stated) | . | 59 | . | . | 66
Cc1ccc(-c2nc3cnccn3c2Nc2ccc3c(c2)OCO3)cc1 | 92 | 58 | 25* | 78 | 63
O=C(Nc1ccc(C(F)(F)F)cc1)c1cccnc1N1CCOCC1 | 83 | 91 | 39* | 82 | 95
O=C1/C(=C/c2cccnc2)Oc2cc(OS(=O)(=O)c3ccccc3)ccc21 | 105 | 71 | 3.4* | 91 | 81
O=C(Nc1cc(N2CCOCC2)ncn1)Nc1cccc2ccccc12 | 97 | 51 | 32* | 75 | 53
COc1ccc(CCNC(=O)c2ccc(-c3ccc([N+](=O)[O-])cc3Cl)o2)cc1 | . | 73 | . | . | 74
CCOc1ccc(C(=O)Nc2ccc(NC(=O)c3ccco3)c(Cl)c2)cc1Br | . | 53 | . | . | 70

Screens: PubChem BioAssay, SRMLSC
